Assay [1] in a line: Tested for substrate activity of compound for Carboxypeptidase G1. Details: species or system Mus musculus. Summed up:
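Cleavage by carboxypeptidase G₁ was followed as the A320 change on release of the pteroate. Conditions were 37 °C in 0.05 M potassium phosphate, pH 6.7, with 100 μM ZnSO₄. Enzyme was diluted in 1% BSA to give ΔA320 of 0.02–0.2/min. Km and Vmax came from Lineweaver-Burk plots. Ki came from competitive runs varying analogue against fixed MTX, or vice versa.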

The next assay deals with L1210. The assay can be described thus: Cytotoxicity against L1210 cells. The class given is functional. Conditions: Mus musculus, read-out: ID50 (the source's name).
The species entered for assay [2] is Mus musculus. The assay can be described thus: Percentage increase in life span after 14-22 days. Type of assay: functional. Summed up: (§1)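 Male B6D2F1J mice (20–25 g), randomized after i.p. inoculation with 10^5 L1210 ascitic leukemia cells on day 0. Drug in water, pH 7.5–8.0, given i.p. on a q2d×5, qd×9 (from day 1) or b.i.d.×10 schedule; 5 mice per group. %ILS = [(T/C) − 1]100 from median survival days of treated versus control mice. Range is survival days.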

The subject of assay [3] is Mus musculus. Put plainly: Weight change on day 7 in L1210 Lymphoid Leukemia in mice at a dose of 40 mg/kg/day (qdx9). The class given is functional. Summed up: (§2)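 Male B6D2F1J mice (20–25 g) were inoculated i.p. with 10⁵ L1210 ascites cells on day 0 and randomized into groups of 5. Drug in water at pH 7.5–8.0 was given i.p. daily for 9 days (qd×9) from day 1. Animals were weighed after 7 days, and the % body-weight change was recorded under a standard NCI protocol.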

The species named for assay [4] is Mus musculus. The assay can be described thus: Percentage increase in life span after 13-18 days. Type of assay: functional. The gist of the method:
as §1

The target in assay [5] is Dihydrofolate reductase (Lactobacillus casei) (UniProt P00381). The following applies: Lacticaseibacillus casei.
Assay [6] has as its system Mus musculus. Put plainly: Weight change on day 7 in L1210 Lymphoid Leukemia in mice at a dose of 20 mg/kg/day (qdx9). Type of assay: functional. The gist of the method:
(§3)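 Male B6D2F₁J mice (20–25 g) bearing ip L1210 ascites (10⁵ cells, day 0) were used, 5 per group. Drug was given ip in water at pH 7.5–8.0 from day 1 on q2d×5, qd×9 or b.i.d.×10 schedules. Animals were weighed after 7 days and percent weight change recorded.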

For assay [7], the system named is Mus musculus. The assay can be described thus: Toxicity in mice after 11-16 days at a dose of 2 mg/kg/day; value is 12/8.5. Type of assay: functional.
For assay [8], the species on record is Mus musculus. Put plainly: Percentage increase in life span after 10-24 days. Type of assay: functional. Summed up:
as §1

Assay [9] concerns Mus musculus. The assay can be described thus: Weight change on day 7 in L1210 Lymphoid Leukemia in mice at a dose of 20 mg/kg/day (qdx5). Type of assay: functional. Conditions: in the assay text read “q2dx5” for “qdx5”. Summed up: as §3
In assay [10] the target is Dihydrofolate reductase (Lactobacillus casei) (UniProt P00381). The following applies: Lacticaseibacillus casei. This is another data set of the same source.
For assay [11], the species on record is Mus musculus. Put plainly: Percentage increase in life span after 11-16 days. The class given is functional. The gist of the method: as §1
Assay [12] concerns Mus musculus. The assay can be described thus: Toxicity in mice after 10-24 days at a dose of 20 mg/kg/day; value is 18/9. The class given is functional.
Assay [13] has as its system Mus musculus. Put plainly: Weight change on day 7 in L1210 Lymphoid Leukemia in mice at a dose of 4 mg/kg/day (1dx9). Type of assay: functional. The gist of the method:
as §3

In assay [14] the target is T1, Dihydrofolate reductase (Mus musculus) (UniProt P00375).
T1 sequence (whole entry): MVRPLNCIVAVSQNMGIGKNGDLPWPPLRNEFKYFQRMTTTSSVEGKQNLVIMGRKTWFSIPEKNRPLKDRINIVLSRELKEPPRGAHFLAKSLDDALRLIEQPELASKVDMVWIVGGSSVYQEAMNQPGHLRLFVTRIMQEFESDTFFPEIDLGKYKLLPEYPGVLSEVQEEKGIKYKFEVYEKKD
The assay can be described thus: Binding affinity to Dihydrofolate reductase of L1210 cell line using [H]MTX as radioligand. The class given is cell-based. The gist of the method:
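Competitive [³H]MTX binding to dihydrofolate reductase from L1210 leukemia. Ascites cells from tumor-bearing mice were washed and lysed before use. The assay ran at 37 °C in 0.1 M potassium phosphate, pH 6.8. ID₅₀ was read as inhibition of radioligand binding, with MTX included in each experiment.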

In assay [15] the test system is Mus musculus. Put plainly: Toxicity in mice after 10-23 days at a dose of 40 mg/kg/day; value is 21/9. The class given is functional.
The subject of assay [16] is Mus musculus. Put plainly: Weight change on day 7 in L1210 Lymphoid Leukemia in mice at a dose of 2 mg/kg/day (1dx9). The class given is functional. Summed up:
as §3

In assay [17] the test system is Mus musculus. Put plainly: Toxicity in mice after 10-22 days at a dose of 40 mg/kg/day; value is 15/9. Type of assay: functional.
Assay [18] concerns Carboxypeptidase G1 (Pseudomonas). The assay can be described thus: Tested for substrate activity of compound for Carboxypeptidase G1.
For assay [19], the species on record is Mus musculus. The assay can be described thus: Percentage increase in life span after 12-20 days. Type of assay: functional. Summed up: as §1
Assay [20] has as its target T1, Dihydrofolate reductase (Mus musculus).
For assay [21], the system named is Mus musculus. The assay can be described thus: Toxicity in mice after 13-18 days at a dose of 20 mg/kg/day; value is 13/9. Type of assay: functional.
Assay [22] deals with Mus musculus. Put plainly: Toxicity in mice after 14-22 days at a dose of 8 mg/kg/day; value is 14/8.5. Type of assay: functional.
Assay [23] addresses T1, Dihydrofolate reductase (Mus musculus). The assay can be described thus: Binding affinity to Dihydrofolate reductase of L1210/R71 using spectrophotometric assay. The gist of the method:
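The enzyme was isolated from MTX-resistant L1210/R71 cultured cells and purified on MTX-agarose. The assay measured ΔA340 at 22 °C in 0.1 M Tris, pH 7.0, with 62 nM enzyme. Enzyme was preincubated 2 min with inhibitor and NADPH, and dihydrofolate was then added to start the reaction. ID₅₀ determined.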

Assay [24] deals with Mus musculus. Put plainly: Weight change on day 7 in L1210 Lymphoid Leukemia in mice at a dose of 8 mg/kg/day (1dx9). Type of assay: functional. Summed up:
as §2

Assay [25] concerns Mus musculus. Put plainly: Toxicity in mice after 12-20 days at a dose of 4 mg/kg/day; value is 13/8.5. The class given is functional.
For assay [26], the species on record is Mus musculus. Put plainly: Percentage increase in life span after 10-23 days. The class given is functional. Summed up: as §1
For assay [27], the species on record is Mus musculus. The assay can be described thus: Percentage increase in life span after 10-22 days. Type of assay: functional. The gist of the method:
as §1

For assay [28], the system named is Mus musculus. The assay can be described thus: Toxicity in mice after 17-18 days at a dose of 30 mg/kg/day; value is 17/9. The class given is functional.
Assay [29] has as its system Mus musculus. The assay can be described thus: Toxicity in mice after 12-15 days at a dose of 10 mg/kg/day; value is 13/9. Type of assay: functional.
For assay [30], the species on record is Mus musculus. Put plainly: Percentage increase in life span after 17-18 days. The class given is functional. Summed up:
as §1

The subject of assay [31] is Mus musculus. Put plainly: Toxicity in mice after 15-17 days at a dose of 20 mg/kg/day; value is 16/9. The class given is functional.
Assay [32] is filed under the species Mus musculus. Put plainly: Percentage increase in life span after 12-15 days. Type of assay: functional. Summed up: as §1
For assay [33], the system named is Mus musculus. The assay can be described thus: Weight change on day 7 in L1210 Lymphoid Leukemia in mice at a dose of 30 mg/kg/day (qdx9). The class given is functional. The gist of the method: as §3
The species named for assay [34] is Mus musculus. Put plainly: Percentage increase in life span after 13-20 days. Type of assay: functional. The gist of the method: as §1
Assay [35] is filed under the species Mus musculus. Put plainly: Percentage increase in life span after 15-17 days. The class given is functional. The gist of the method: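 Male B6D2F1J mice (20–25 g) were inoculated i.p. with 10⁵ L1210 ascitic leukemia cells on day 0 and randomized into groups of 5. Drug in water at pH 7.5–8.0 was given i.p. from day 1 on qd×9, q2d×5 or b.i.d.×10 schedules. Weight change was recorded at day 7. %ILS = [(T/C) − 1]100, using median survival days; ≥25% counts as significant.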

Assay [36] concerns Mus musculus. The assay can be described thus: Weight change on day 7 in L1210 Lymphoid Leukemia in mice at a dose of 10 mg/kg/day (qd x9). The class given is functional. Summed up:
as §3

The subject of assay [37] is Mus musculus. The assay can be described thus: Toxicity in mice after 13-20 days at a dose of 40 mg/kg/day; value is 19/9. Type of assay: functional.

Chain of Dihydrofolate reductase (Lactobacillus casei) (P00381 whole entry): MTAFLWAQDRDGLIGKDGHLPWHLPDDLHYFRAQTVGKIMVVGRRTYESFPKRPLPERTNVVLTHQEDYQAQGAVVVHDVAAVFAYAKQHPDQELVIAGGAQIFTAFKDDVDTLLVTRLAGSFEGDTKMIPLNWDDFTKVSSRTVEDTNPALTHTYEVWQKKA

The compound `CN(Cc1cnc2nc(N)nc(N)c2n1)c1ccc(C(=O)NC(CCCCC(=O)O)C(=O)O)cc1` (stereo not drawn) had a Ki in [1] of 22000 nM. Also, in the assay on L1210, the IC50 was found to be 10 nM. The increase in life span (ILS) in the assay listed under Mus musculus [2] is recorded as 65%; in the assay listed under Mus musculus [4] it was 44%; in the assay filed under Mus musculus [8], 100%; in the assay filed under Mus musculus [11] it was 41%; in the assay filed under Mus musculus [19], 52%; in the assay filed under Mus musculus [26] it was 133%. This compound had an ILS in the assay listed under Mus musculus [27] of 67%. Besides, the Weight change in the assay on Mus musculus [3] was -4%; in the assay with Mus musculus [6] it was -2%; with Mus musculus [9] it was 6%; with Mus musculus [13], 4%; in the assay with Mus musculus [16], 10%; with Mus musculus [24], 4%. Also, the ID50 came out at 18 nM in assay [5]; 6.3 nM in assay [10]; 2.8 nM in assay [14]; 6.9 nM in assay [20]; 39 nM in assay [23]. For the same compound, the T/C in the assay on Mus musculus [7] turned out to be 12; in the assay with Mus musculus [12] it was 18; in the assay with Mus musculus [15], 21; in the assay with Mus musculus [17] it was 15; in the assay with Mus musculus [21], 13; in the assay with Mus musculus [22] it was 14. The T/C in the assay with Mus musculus [25] is 13. For the same compound, in [18], the Km was 481 µM. The Vmax in assay [18] was determined as 0.44 min⁻¹.
`CN(Cc1cnc2nc(N)nc(N)c2n1)c1ccc(C(=O)NC(CCCCCC(=O)O)C(=O)O)cc1` (stereo not drawn): the T/C in the assay on Mus musculus [28] was found to be 17; in the assay on Mus musculus [29], 13; with Mus musculus [31] it was 16; in the assay on Mus musculus [37], 19. The increase in life span (ILS) is 89% in the assay filed under Mus musculus [30], 44% in the assay filed under Mus musculus [32], 111% in the assay listed under Mus musculus [34] and 78% in the assay listed under Mus musculus [35]. Further, the IC50 in the assay with L1210 came out at 6.3 nM. Further, the Weight change in the assay on Mus musculus [3] turned out to be 6%; with Mus musculus [6], 7%; in the assay with Mus musculus [33] it was 9%; in the assay with Mus musculus [36], 11%. The ID50 in assay [23] was 35 nM.
